Assay results taken from ChEMBL document CHEMBL4321820, “Identification and Optimization of Mechanism-Based Fluoroallylamine Inhibitors of Lysyl Oxidase-like 2/3” (J Med Chem, 2019).

Key:
Protein-lysine 6-oxidase = biological target: T1, Protein-lysine 6-oxidase (Bos taurus, UniProt P33072); assay: Inhibition of LOX in bovine aorta using putrescine as substrate preincubated with enzyme for 30 mins followed by substrate addition and measured every 2.5 mins for 30 mins by Amplex-Red oxidation assay; type: tissue-based; details: read-out: pIC50 (converted)
T1 sequence (P33072 whole entry): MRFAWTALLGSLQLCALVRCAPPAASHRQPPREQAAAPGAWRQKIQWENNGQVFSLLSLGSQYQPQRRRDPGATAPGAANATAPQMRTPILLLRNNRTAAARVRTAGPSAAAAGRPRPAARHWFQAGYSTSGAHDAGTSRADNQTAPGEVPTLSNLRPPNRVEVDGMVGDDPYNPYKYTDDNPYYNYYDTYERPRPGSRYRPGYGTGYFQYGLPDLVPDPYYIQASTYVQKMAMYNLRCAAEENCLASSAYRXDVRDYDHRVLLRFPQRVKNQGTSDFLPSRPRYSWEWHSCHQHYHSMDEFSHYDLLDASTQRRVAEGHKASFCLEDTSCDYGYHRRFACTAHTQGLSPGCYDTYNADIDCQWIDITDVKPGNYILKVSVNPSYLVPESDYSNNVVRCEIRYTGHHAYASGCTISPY
Method in brief: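 LOX extracted from calf aorta after PBS washing with 4 M urea/50 mM borate pH 8.2, concentrated on 10 kDa filters into 1.2 M urea/borate with protease inhibitors. Preincubated 30 min at 37 °C with compound, then Amplex Red/HRP with 10 mM putrescine; fluorescence read every 2.5 min for 30 min.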

Lysyl oxidase homolog 2 = biological target: T2, Lysyl oxidase homolog 2 (Homo sapiens, UniProt Q9Y4K0); assay: Inhibition of recombinant human C-terminal His-tagged […] (1-774 residues) expressed in mouse myeloma cells using putrescine as substrate preincubated with enzyme for 30 mins followed by substrate addition and measured every 2.5 mins for 30 mins by Amplex-Red oxidation assay; details: read-out: pIC50 (converted)
T2 sequence (Q9Y4K0 whole entry): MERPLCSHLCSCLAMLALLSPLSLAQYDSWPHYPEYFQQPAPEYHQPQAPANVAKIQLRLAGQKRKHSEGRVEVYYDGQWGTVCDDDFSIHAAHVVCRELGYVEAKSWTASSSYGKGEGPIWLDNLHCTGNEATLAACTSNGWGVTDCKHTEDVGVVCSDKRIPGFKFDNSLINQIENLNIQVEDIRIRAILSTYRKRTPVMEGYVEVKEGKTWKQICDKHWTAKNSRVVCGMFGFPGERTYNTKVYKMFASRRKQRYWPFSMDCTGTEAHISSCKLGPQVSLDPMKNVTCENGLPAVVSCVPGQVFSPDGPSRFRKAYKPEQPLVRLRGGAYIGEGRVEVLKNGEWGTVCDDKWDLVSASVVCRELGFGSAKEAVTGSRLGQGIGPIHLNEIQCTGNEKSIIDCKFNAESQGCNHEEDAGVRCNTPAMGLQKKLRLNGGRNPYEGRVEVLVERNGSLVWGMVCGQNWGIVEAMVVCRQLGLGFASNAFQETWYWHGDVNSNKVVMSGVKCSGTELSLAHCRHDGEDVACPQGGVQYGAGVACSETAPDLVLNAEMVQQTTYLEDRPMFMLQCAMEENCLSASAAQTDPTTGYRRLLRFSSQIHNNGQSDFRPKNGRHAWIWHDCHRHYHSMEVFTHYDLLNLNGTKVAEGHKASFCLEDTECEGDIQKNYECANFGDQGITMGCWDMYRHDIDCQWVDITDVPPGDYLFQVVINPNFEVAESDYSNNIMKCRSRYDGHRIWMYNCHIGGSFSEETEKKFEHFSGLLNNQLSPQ
Method in brief: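 LOXL2 enzyme preincubated with compound for 30 min at 37 °C, then Amplex Red (120 µM) / HRP (1.5 U/mL) mix containing 5 mM putrescine added. Buffer: 1.2 M urea, 50 mM sodium borate, pH 8.2. H2O2 fluorescence (ex 565/em 590) read every 2.5 min for 30 min at 37 °C; BAPN 100 µM as positive control; n≥2.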

[1] = biological target: T3, Amine oxidase [copper-containing] 3 (Homo sapiens, UniProt Q16853); assay: Substrate activity at recombinant human SSAO assessed as compound oxidation by measuring oxidative turnover at 30 uM measured for 40 mins by horseradish peroxidase-coupled amplex red reagent-based fluorometric assay relative to DMSO; type: ADME
T3 sequence (Q16853 whole entry): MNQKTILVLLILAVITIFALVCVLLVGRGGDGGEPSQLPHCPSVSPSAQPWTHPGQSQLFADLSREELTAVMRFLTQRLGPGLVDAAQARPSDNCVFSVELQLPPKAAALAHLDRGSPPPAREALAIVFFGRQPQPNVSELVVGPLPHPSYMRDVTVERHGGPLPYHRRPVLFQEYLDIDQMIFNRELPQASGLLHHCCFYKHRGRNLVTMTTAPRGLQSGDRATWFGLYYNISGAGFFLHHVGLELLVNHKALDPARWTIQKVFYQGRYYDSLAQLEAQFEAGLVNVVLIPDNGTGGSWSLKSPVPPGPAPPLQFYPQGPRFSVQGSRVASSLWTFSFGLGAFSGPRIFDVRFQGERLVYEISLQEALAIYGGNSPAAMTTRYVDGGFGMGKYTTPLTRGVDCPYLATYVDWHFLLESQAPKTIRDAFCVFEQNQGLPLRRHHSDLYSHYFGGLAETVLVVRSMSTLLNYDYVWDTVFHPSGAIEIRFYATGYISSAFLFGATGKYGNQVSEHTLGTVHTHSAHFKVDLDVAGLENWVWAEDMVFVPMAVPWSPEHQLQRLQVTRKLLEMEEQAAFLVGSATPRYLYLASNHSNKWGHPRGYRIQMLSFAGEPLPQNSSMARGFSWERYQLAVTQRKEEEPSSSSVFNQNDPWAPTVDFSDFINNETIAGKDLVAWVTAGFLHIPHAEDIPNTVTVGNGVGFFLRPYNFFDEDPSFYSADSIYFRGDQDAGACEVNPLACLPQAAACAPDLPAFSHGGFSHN
Method in brief: (§1)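 Compound oxidation measured without substrate by peroxidase-coupled fluorometric read-out of resorufin formation over 40 min at 37 °C in HEPES buffer. Amplex Red 20 µM, HRP 4 U/ml, test compound at final 30 µM. Enzyme source was human recombinant SSAO or AOC4 from diluted dog serum. Benzylamine at 600 µM served as positive control. Signal is expressed relative to DMSO-only background, so a value near 1 means no turnover.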

[2] = Substrate activity at AOC4 in dog serum assessed as compound oxidation by measuring oxidative turnover at 30 uM measured for 40 mins by horseradish peroxidase-coupled amplex red reagent-based fluorometric assay relative to DMSO; type: ADME, cell-free, Canis lupus familiaris; method in brief: as §1
[3] = biological target: T3, Amine oxidase [copper-containing] 3; assay: Inhibition of recombinant human SSAO using benzylamine as substrate preincubated with enzyme for 30 mins followed by substrate addition and measured every 2.5 mins for 30 mins by Amplex-Red oxidation assay; details: read-out: pIC50 (converted)
[4] = Selectivity index, ratio of IC50 for recombinant human C-terminal His-tagged […] (1-774 residues) expressed in mouse myeloma cells to IC50 for LOX in bovine aorta
[5] = biological target: T4, Amine oxidase [flavin-containing] B (Homo sapiens, UniProt P27338); assay: Inhibition of recombinant human MAOB expressed in baculovirus infected in BTI cells using benzylamine as substrate preincubated with enzyme for 30 mins followed by substrate addition and measured every 2.5 mins for 30 mins by Amplex-Red oxidation assay; details: read-out: pIC50 (converted)
T4 sequence (P27338 whole entry): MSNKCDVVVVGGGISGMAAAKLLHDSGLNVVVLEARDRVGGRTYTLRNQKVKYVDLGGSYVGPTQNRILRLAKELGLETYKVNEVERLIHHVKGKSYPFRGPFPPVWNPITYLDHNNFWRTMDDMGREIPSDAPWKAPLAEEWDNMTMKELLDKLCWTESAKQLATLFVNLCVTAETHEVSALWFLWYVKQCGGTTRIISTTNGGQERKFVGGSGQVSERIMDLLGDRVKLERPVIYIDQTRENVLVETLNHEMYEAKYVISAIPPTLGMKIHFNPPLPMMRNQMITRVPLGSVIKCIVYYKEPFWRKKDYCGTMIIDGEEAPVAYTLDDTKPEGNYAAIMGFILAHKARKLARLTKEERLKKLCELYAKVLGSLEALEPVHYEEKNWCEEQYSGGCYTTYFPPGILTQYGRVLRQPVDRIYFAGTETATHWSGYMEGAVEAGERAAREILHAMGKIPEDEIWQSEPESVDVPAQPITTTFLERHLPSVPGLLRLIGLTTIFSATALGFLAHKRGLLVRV

Row | Structure (SMILES) | IC50 (Protein-lysine 6-oxidase) [µM] | IC50 (Lysyl oxidase homolog 2) [µM] | fold change (FC) [1] | fold change (FC) [2] | IC50 [3] [µM] | IC50 ratio [4] | IC50 [5] [µM]
1 | CN(C)S(=O)(=O)c1ccc(Cc2cn(C/C(F)=C/CN)nn2)cc1.Cl | 0.631 | 0.0126 | > 4 |  |  |  | 
2 | CN(C)S(=O)(=O)c1ccc(-c2cn(C/C(F)=C/CN)nn2)cc1.Cl | 0.794 | 0.126 | > 4 |  |  |  | 
3 | Cc1c(-c2cccc(S(=O)(=O)N(C)C)c2)c2ccc(C(=O)O)cc2n1C/C(F)=C/CN.Cl | 15.8 | 0.501 | 1.1 | 1 |  |  | 
4 | CN(C)C(=O)c1ccc(OCc2cn(C/C(F)=C/CN)nn2)cc1 | 3.16 | 0.794 |  |  |  |  | 
5 | CS(=O)(=O)c1ccc(OCc2cn(C/C(F)=C/CN)nn2)cc1 | 0.631 | 0.2 |  |  |  |  | 
6 | CC(C)(C)c1ccc(OCc2cn(C/C(F)=C/CN)nn2)cc1 | 0.501 | 0.794 |  |  |  |  | 
7 | CS(=O)(=O)c1cccc(OCc2cn(C/C(F)=C/CN)nn2)c1 | 1 | 0.794 |  |  |  |  | 
8 | C[C@H](NS(=O)(=O)c1ccc(OC/C(F)=C\CN)cc1)c1ccccc1 | 2 | 2.51 |  |  | 0.0501 |  | 
9 | Cc1c(-c2cccc(S(=O)(=O)N(C)C)c2)c2cc(NS(C)(=O)=O)ccc2n1C/C(F)=C/CN.Cl | 1 | 0.02 | 1 | 1.5 |  |  | 
10 | Cc1c(-c2cccc(S(=O)(=O)N(C)C)c2)c2ncccc2n1C/C(F)=C/CN.Cl | 1.26 | 0.02 | 1.6 | 6.4 |  | 70 | 
11 | Cc1c(-c2cccc(S(=O)(=O)N(C)C)c2)c2cc(O)ccc2n1C/C(F)=C/CN.Cl | 1.26 | 0.0501 | 1 | 1.1 |  |  | 
12 | Cc1c(-c2cccc(S(=O)(=O)N(C)C)c2)c2cc(Cl)ccc2n1C/C(F)=C/CN.Cl | 3.16 | 0.126 | 1.2 | 1.1 |  |  | 
13 | CN(C)S(=O)(=O)c1ccc(-c2ccn(C/C(F)=C/CN)c2)cc1.Cl | 0.794 | 0.251 | > 4 |  |  |  | 
14 | Cc1c(-c2cccc(S(=O)(=O)N(C)C)c2)c2cc(S(C)(=O)=O)ccc2n1C/C(F)=C/CN.Cl | 0.398 | 0.00501 | 1.3 | 1.3 |  |  | 
15 | CN(C)S(=O)(=O)c1cccc(-c2ccn(C/C(F)=C/CN)c2)c1.Cl | 2 | 0.1 | > 4 |  |  |  | 
16 | CN(C)S(=O)(=O)c1ccc(OCc2cn(C/C(F)=C/CN)nn2)cc1.Cl | 0.794 | 0.0501 | > 4 |  | > 31.6 |  | 0.126
17 | Cc1c(-c2cccc(S(=O)(=O)N(C)C)c2)c2cc(-c3nnn[nH]3)ccc2n1C/C(F)=C/CN.Cl | 15.8 | 0.126 |  | 1 |  |  | 
18 | COc1ccc2c(c1)c(-c1cccc(S(=O)(=O)N(C)C)c1)c(C)n2C/C(F)=C/CN.Cl | 1.58 | 0.0794 | 4.6 | 1.6 |  |  | 
19 | Cc1c(-c2cccc(S(=O)(=O)N(C)C)c2)c2ccc(C(=O)N(C)C)cc2n1C/C(F)=C/CN.Cl | 0.794 | 0.0631 | 1 | 1.1 |  |  | 
20 | CS(=O)(=O)c1ccccc1OCc1cn(C/C(F)=C/CN)nn1 | 3.16 | 2 |  |  |  |  | 
21 | Cc1c(-c2ccc(S(=O)(=O)N(C)C)cc2)c2ccccc2n1C/C(F)=C/CN.Cl | 3.16 | 0.794 | 2.8 |  |  |  | 
22 | NC/C=C(\F)Cn1cc(COc2ccccc2)nn1 | 0.501 | 0.316 |  |  |  |  | 
23 | Cc1c(-c2cccc(S(=O)(=O)N(C)C)c2)c2cccc(C(=O)N(C)C)c2n1C/C(F)=C/CN.Cl | 20 | 3.16 | 1.1 | 1.4 |  |  | 
24 | Cc1c(-c2cccc(S(=O)(=O)N(C)C)c2)c2cc(C(=O)N(C)C)ccc2n1C/C(F)=C/CN.Cl | 1.58 | 0.0251 | 1.2 | 1 |  |  | 
25 | C[C@H](NS(=O)(=O)c1ccc(OC/C(F)=C/CN)cc1)c1ccccc1 | 0.398 | 0.316 |  |  | > 3.16 |  | 
26 | CN(C)S(=O)(=O)c1ccc(NCc2cn(C/C(F)=C/CN)nn2)cc1.Cl | 0.501 | 0.02 | > 4 |  |  |  | 
